The RNAGym collection of RNA variant scans (doi:10.1002/anie.201605470)

B1: Osa-1-4 twister ribozyme (parent)
chain: CCGCCUAACACUGCCAAUGCCGGUCCCAAGCCCGGAUAAAAGUGGAGGGGGCGG

Variants of: B1
Assay: self-cleavage, relative activity (ratio to wild type); higher = more cleavage; co-transcriptional
In short: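 Values are relative activity: the fraction cleaved, normalised to wild type. A doped DNA template for a 54-nucleotide twister ribozyme from Oryza sativa had 97 % wild-type base and 1 % of each other base at the 48 positions downstream of the cleavage site. The RNA was transcribed in vitro for 2 h at 37 °C so that it could cleave itself co-transcriptionally, then sequenced deeply, with cleavage status scored from the presence or absence of upstream sequence in reads.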

self-cleavage, 0.03:
A36U G13U
A36U G13C
A36G G13C
A36G G13U
A36U U24G
A38C G30U
A36U G30A
A36U C31A
A38C G13U
A38C G13C

self-cleavage, 0.12:
A36U G42U
A38C G42C
A36U G48A
A36U C32G
A36G G48U
A36U C25A
A36G C20G

self-cleavage, 1.06:
A36U G50C
A36U C52G
A36U C52U

self-cleavage, 0.43:
U37A U43G

self-cleavage, 0.94:
A36U C11U
A36G C33U
A38C C26U
A36G C25U
A36U G53A

self-cleavage, 0.61:
A36G G53U

self-cleavage, 0.62:
A36G G23A

self-cleavage, 0.74:
A38C C11A
A36G U43C

self-cleavage, 0.36:
A38C G35C

self-cleavage, 0.16:
A36U G51C
A36G C32G
A36G C31G

self-cleavage, 1.02:
A36G C21U
A36U A41U
A36G C52U
A36G U37A
A36U A38C
A38C
A36U G54U

self-cleavage, 0.08:
A36U C33G
A36G A46C
A36G G42U
A36U A40C
A36U G48U
A38C C14G
A36U C26G
A36G G49C
A38C C26G
A38C A7U
A36U A46U
A36U A46C

self-cleavage, 0.6:
A38C A40U

self-cleavage, 0.98:
A36U U18C
A36U A39G
A36G G54U
A36G U18C
A36G U18A
A36G C26U

self-cleavage, 0.09:
A36U A8C
A36U C27G
A36U G48C
A38C C14A
A36G C33G
A36G C32A
A38C A40C
A38C C32G
A38C C32A
A38C C20G
A36U A46G
A38C G22C
A38C C31G

self-cleavage, 0.9:
A36U G22U
A36U C9G

self-cleavage, 0.71:
A36U A8G

self-cleavage, 0.18:
A36U G23U
A38C C27A
A38C C27U
A36G G51C

self-cleavage, 0.68:
A36U A41G
U37G U43G

self-cleavage, 1:
A36U A38G
A38C C52A
A36U C26U
A38C A41U

self-cleavage, 0.64:
A36G C21A
A36U U43G
A36G U43G
A36U U12G
A38C G19A

self-cleavage, 0.53:
A38C A8G
A36G C9A

self-cleavage, 0.29:
A36U C27A

self-cleavage, 0.82:
A36U C20A
A36U G35C
A36G G34U

self-cleavage, 0.19:
A36U C20G
A36G C14A
A36U G22C
A36U G49A

self-cleavage, 0.76:
U37A U43A
A36G G50A

self-cleavage, 0.93:
U37G U43A
A36U G19U
A36G G35C
A36G C11U

self-cleavage, 0.63:
A36U A40U

self-cleavage, 0.86:
A38C A39C
A38C G35U
A38C C20A
A36U G34A

self-cleavage, 0.45:
A36U U24C

self-cleavage, 0.2:
A36G G47C

self-cleavage, 0.15:
A36U C32U
A36G G48C
A36G G48A

self-cleavage, 0.66:
U37C U43G
A36U G34C

self-cleavage, 0.84:
A36U G51A
A36U A40G
A38C G35A
A38C A40G
A36G C15G
A36U G34U

self-cleavage, 1.05:
A36U G22A
A36U U37G

self-cleavage, 1.07:
A36U U37C

self-cleavage, 0.33:
A38C G19U

self-cleavage, 0.22:
A38C A7G
A36G C25A

self-cleavage, 0.92:
A36U G35A
A38C C11U
A36G U43A
A38C C21U
A36U C25U
A36G G35A

self-cleavage, 0.11:
A36G A46G
A38C C15G
A36U G53C

self-cleavage, 0.37:
A36G C14G
A36G G51U
A38C C9A

self-cleavage, 0.87:
A36U G50A
A36U C11A
A38C G22U
A36G C20A

self-cleavage, 0.05:
A38C C33G
A36G G30U
A36G G30C
A36G G30A
A36U G45C
A36U G23C
A38C G30C
A38C G30A
A38C A7C

self-cleavage, 0.83:
A36U C9U
A38C C9G

self-cleavage, 0.89:
A36U C33U
A36G A41G
A36G C15U
A36G C9G
A38C C31U

self-cleavage, 0.96:
A38C A39G
A38C A39U
U37C U43A
A36U G44U
A36U G54C

self-cleavage, 0.78:
A36G G51A
A38C C9U

self-cleavage, 0.38:
A36U U43C
A36U A7G
U37C U43C
A38C G34C
A36G C27A

self-cleavage, 0.06:
A38C A46G
A38C C25G
A38C C27G
A36U G30C
A36G C26A

self-cleavage, 0.99:
A36U A41C
A36U U43A
A36U C20U
A36G U12A
A36G G19U
A36G A41U
A38C G44A
A36U U12A
A36U A39C
A36G C20U

self-cleavage, 0.07:
A38C G42U
A38C A46U
A38C A8C
A36U A7U
A38C C25A
A36U C14A
A38C C26A
A38C G23U
A38C C21G
A38C G19C
A36G G22C
A36G G45C
A36U G49C
A36G G23C
A36U C31G
A38C G13A

self-cleavage, 0.5:
A36U C14U
A38C C11G

self-cleavage, 0.95:
A36G G53A
A38C C20U
A36U C31U

self-cleavage, 0.04:
A38C A46C
A36U A7C
A36U C26A
A38C G23C
A36G C31A
A36G U24G
A36U G30U
A38C C31A

self-cleavage, 0.4:
A36U C15G
A38C C14U

self-cleavage, 0.8:
A36G G42A
A36G G19A

self-cleavage, 0.46:
A36U G45A
A36U G53U

self-cleavage, 0.52:
A36U G51U
U37G U43C
A36G U24A

self-cleavage, 0.35:
A38C G42A

self-cleavage, 0.69:
A36G U12C
A38C A41G

self-cleavage, 0.24:
A36U C33A
A36G G42C
A36G G13A
A36G G49A

self-cleavage, 0.88:
A36G C14U
A38C C25U
A36U U18G

self-cleavage, 0.79:
A38C C33U
U37A

self-cleavage, 0.47:
A36U C9A
A36G G47U

self-cleavage, 1.01:
A36G G44A
A36G C52A
A36U U37A
A36G C31U
A36G G22A
A36G G54C
A36U G54A

self-cleavage, 0.31:
A36U G47U
A36G G34C
A36U C15U
A38C C15A

self-cleavage, 0.58:
A36U U12C

self-cleavage, 0.17:
A36G C32U
A36U G49U

self-cleavage, 0.67:
A36U G19C
A38C G34U

self-cleavage, 0.57:
A36G G22U
A38C C15U

self-cleavage, 0.51:
A36U C15A

self-cleavage, 0.77:
A36G C9U

self-cleavage, 0.73:
A36G C11G

self-cleavage, 0.97:
A36G G44U
A36G G44C
A36U A38U
A36G A41C
A38C G44C
A36U U18A
A36U G44A

self-cleavage, 0.32:
A36U G47A
A36G C27U

self-cleavage, 0.85:
A36U G42A
A38C G34A
A36G C15A
A36G U18G
A36G C11A

self-cleavage, 0.91:
A36U C21A
A36G G34A
A38C A41C
A36U A39U
A36G G35U

self-cleavage, 0.48:
A36U G19A

self-cleavage, 1.04:
A36U C21U
A36G C52G
A36G U37C
A36U G35U
U37C
A36G G50U
A36G G50C
A36G G54A
A38C G22A
A36U C52A

self-cleavage, 0.27:
A36G G49U
A38C C21A
A36U U24A

self-cleavage, 0.1:
A36U C21G
A36G C21G
A38C C33A
A36G A46U
A38C G23A
A36U C25G

self-cleavage, 0.14:
A36U G13A
A36G C33A

self-cleavage, 0.54:
A36G G45A
A36G G47A

self-cleavage, 0.39:
A36G U12G

self-cleavage, 0.28:
A36U G42C
A38C A8U
A36U C27U

self-cleavage, 0.44:
U37A U43C
A36G U24C

self-cleavage, 0.21:
A36G G45U

self-cleavage, 0.34:
A36U A8U

self-cleavage, 1.03:
A36U G50U
A36G U37G
A38C C52G
A38C C52U
U37G
A36U G44C
A36U

self-cleavage, 0.13:
A36U G47C
A36U G45U
A36U C14G
A36G G53C
A36G G19C
A36U C32A
A38C C32U
A36G G23U
A36G C27G
A36G C25G
A36G C26G

self-cleavage, 0.72:
A36U G23A
A36U C11G
